Data on ten molecules can be found in ChEMBL document CHEMBL4257452, “A mini-library system to investigate non-essential residues of lipid-phosphatidylserine (PS) binding peptide-peptoid hybrid PPS1” (Medchemcomm, 2017).

The source made the active and inactive calls. No cut-off for these calls is given here. Starred links: 1 amine or outer side, 2 acyl side, 3 side chain; linkers in the order of their positions; H or OH if unused. Positions of bridges follow the written chain, without caps; N, C: chain ends. Non-standard residues stand in square brackets, D forms with d. Residues, ends and D or L forms follow the SMILES beside them. Chains are numbered I, II in the order given. Gly(N-piperonyl) = O=C(O)CNCc1ccc2c(c1)OCO2; X5 = O=C(CN(c1ccc2c(c1)OCCO2)[*:1])[*:2]; N(4-MeOBn)Gly = COc1ccc(CNCC(=O)O)cc1; X1 = COc1cccc(CN(CC(=O)[*:2])[*:1])c1; X2 = CC(CN(CC(=O)[*:2])[*:1])c1ccccc1; N((CH2)3OiPr)Gly = CC(C)OCCCNCC(=O)O; X3 = CC(c1ccccc1)N(CC(=O)[*:2])[*:1]; Nrpe = C[C@@H](NCC(=O)O)c1ccccc1; NAllylGly = C=CCNCC(=O)O; Nlys = NCCCCNCC(=O)O; Nme = COCCNCC(=O)O

In data set [1] the test system is HCC4017. Put plainly: Cytotoxicity against human HCC4017 cells assessed as reduction in cell viability at 20 uM after 24 hrs by MTS assay. It is filed as functional, cell-based. The method in brief:
(§1)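 HCC4017 cells (RPMI, 5% FBS) and HBEC-3KT normal lung cells (KSFM with recombinant human EGF and bovine pituitary extract) were plated at 10 000 cells/well in triplicate and left to adhere overnight. They were exposed to 1 or 20 μM compound for 24 h. MTS reagent was then added for 2 h and absorbance read at 490 nm. Viability is % of untreated control wells.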

Data set [2] concerns HCC4017. The experiment in a line: Cytotoxicity against human HCC4017 cells assessed as reduction in cell viability after 24 hrs by MTS assay. It is filed as functional, cell-based. The settings on record: HCC4017, 24 h. In a few lines:
(§2)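 HCC4017 lung cancer cells (RPMI, 5% FBS) were seeded at 10 000 cells/well in triplicate and adhered overnight. Purified compounds were given as a concentration gradient for 24 h. MTS reagent was added for 2 h and absorbance read at 490 nm. IC50 was taken from the viability curves.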

The subject of data set [3] is HCC4017. Put plainly: Cytotoxicity against human HCC4017 cells assessed as reduction in cell viability up to 100 uM after 24 hrs by calcein-AM dye based fluorescence assay. The class given is functional. The settings on record: in the assay text read “up to 50 uM” for “up to 100 uM”. The method in brief: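 HCC4017 cells were seeded at 10 000 cells/well in triplicate, adhered overnight, and treated with a graded series of compounds for 24 h. Medium was replaced with PBS containing calcein AM (1 mM as printed) for 15 min at room temperature. Fluorescence emission was read at 520 nm.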

In data set [4] the test system is HCC4017. The experiment in a line: Cytotoxicity against human HCC4017 cells assessed as reduction in cell viability at 1 uM after 24 hrs by MTS assay. The class given is functional, cell-based. The method in brief: as §1
A short description of data set [5]: Cytotoxicity against human HBEC3-KT cells assessed as reduction in cell viability at 1 uM after 24 hrs by MTS assay. The class given is cell-based. In a few lines:
as §1

Data set [6] is described as follows: Cytotoxicity against human HBEC3-KT cells assessed as reduction in cell viability at 20 uM after 24 hrs by MTS assay. The class given is cell-based. The method in brief: as §1
Data set [7] deals with HCC4017. The experiment in a line: Cytotoxicity against human HCC4017 cells assessed as reduction in cell viability up to 100 uM after 24 hrs by MTS assay. The class given is functional, cell-based. The settings on record: in the assay text read “up to 50 uM” for “up to 100 uM”. In a few lines:
as §2

Consider `COc1ccc(CN(CC(=O)N(CCCOC(C)C)CC(=O)NC(CCCCN)C(=O)NC(CCCCN)C(=O)NC(CCSC)C(=O)NCCCCC(NC(=O)C(CCSC)NC(=O)C(CCCCN)NC(=O)C(CCCCN)NC(=O)CN(CCCOC(C)C)C(=O)CN(Cc2ccc(OC)cc2)C(=O)CN(C(=O)CN(Cc2ccc3c(c2)OCO3)C(=O)CNC(C)c2ccccc2)C(C)c2ccccc2)C(N)=O)C(=O)CN(C(=O)CN(Cc2ccc3c(c2)OCO3)C(=O)CNC(C)c2ccccc2)C(C)c2ccccc2)cc1` (configuration not stated) (I: H-[X3][Gly(N-piperonyl)][X3][N(4-MeOBn)Gly][N((CH2)3OiPr)Gly]KKMK-NH2 / II: H-[X3][Gly(N-piperonyl)][X3][N(4-MeOBn)Gly][N((CH2)3OiPr)Gly]KKM; amide I:9-II:C; configuration not given here), for which the result in the data set with HCC4017 [1] and with HCC4017 [3] was Active. In the data set on HCC4017 [2], the half-maximal inhibitory concentration (IC50) lay within 7 to 10 µM. For the same molecule, the outcome in the data set on HCC4017 [4] was inactive. Moreover, the Activity result in data set [5] and in data set [6] was “Non-Toxic” each time.
Turning to `COc1ccc(CN(CC(=O)N(CC(=O)NC(CCCCN)C(=O)NC(CCCCN)C(=O)NC(CCSC)C(=O)NCCCCC(NC(=O)C(CCSC)NC(=O)C(CCCCN)NC(=O)C(CCCCN)NC(=O)CN(Cc2cccc(OC)c2)C(=O)CN(Cc2ccc(OC)cc2)C(=O)CN(C(=O)CN(Cc2ccc3c(c2)OCO3)C(=O)CNC(C)c2ccccc2)C(C)c2ccccc2)C(N)=O)Cc2cccc(OC)c2)C(=O)CN(C(=O)CN(Cc2ccc3c(c2)OCO3)C(=O)CNC(C)c2ccccc2)C(C)c2ccccc2)cc1` (configuration not stated) (I: H-[X3][Gly(N-piperonyl)][X3][N(4-MeOBn)Gly][X1]KKMK-NH2 / II: H-[X3][Gly(N-piperonyl)][X3][N(4-MeOBn)Gly][X1]KKM; amide I:9-II:C; configuration not given here), the result in the data set on HCC4017 [1] and with HCC4017 [3] was Active. For the same molecule, the concentration for half-maximal inhibition (IC50) in the data set on HCC4017 [2] lay in the range of 7 to 10 µM. The result with HCC4017 [4] was inactive. Moreover, the Activity entry in data set [5] and in data set [6] was “Non-Toxic” in each case.
Turning to `COc1ccc(CN(CC(=O)N(CC(=O)NC(CCCCN)C(=O)NC(CCCCN)C(=O)NC(CCSC)C(=O)NCCCCC(NC(=O)C(CCSC)NC(=O)C(CCCCN)NC(=O)C(CCCCN)NC(=O)CN(CC(C)c2ccccc2)C(=O)CN(Cc2ccc(OC)cc2)C(=O)CN(C(=O)CN(Cc2ccc3c(c2)OCO3)C(=O)CNC(C)c2ccccc2)C(C)c2ccccc2)C(N)=O)CC(C)c2ccccc2)C(=O)CN(C(=O)CN(Cc2ccc3c(c2)OCO3)C(=O)CNC(C)c2ccccc2)C(C)c2ccccc2)cc1` (configuration not stated) (I: H-[X3][Gly(N-piperonyl)][X3][N(4-MeOBn)Gly][X2]KKMK-NH2 / II: H-[X3][Gly(N-piperonyl)][X3][N(4-MeOBn)Gly][X2]KKM; amide I:9-II:C; configuration not given here), the result in the data set on HCC4017 [1] and in the data set with HCC4017 [3] was Active. The IC50 with HCC4017 [2] was in the range of 7 to 10 µM. The outcome with HCC4017 [4] was inactive. In addition, the Activity result in data set [5] and in data set [6] was “Non-Toxic” in each case.
On to `C=CCNCC(=O)N(CCOC)CC(=O)N(CC=C)CC(=O)N(CCOC)CC(=O)N(CC=C)CC(=O)NCC(=O)NC(CCCCN)C(=O)NC(CCSC)C(=O)NCCCCC(NC(=O)C(CCSC)NC(=O)C(CCCCN)NC(=O)CNC(=O)CN(CC=C)C(=O)CN(CCOC)C(=O)CN(CC=C)C(=O)CN(CCOC)C(=O)CNCC=C)C(N)=O` (configuration not stated) (I: H-[NAllylGly][Nme][NAllylGly][Nme][NAllylGly]GKMK-NH2 / II: H-[NAllylGly][Nme][NAllylGly][Nme][NAllylGly]GKM; amide I:9-II:C; configuration not given here), for which the outcome in the data set on HCC4017 [3] and in the data set with HCC4017 [4] was inactive. Also, the Activity entry in data set [5] and in data set [6] was “Non-Toxic” throughout.
For `COc1ccc(CN(CC(=O)N(CC(=O)N[C@@H](CCCCN)C(=O)N[C@H](CCCCN)C(=O)N[C@@H](CCSC)C(=O)NCCCC[C@H](NC(=O)[C@H](CCSC)NC(=O)[C@@H](CCCCN)NC(=O)[C@H](CCCCN)NC(=O)CN(C(=O)CN(Cc2ccc(OC)cc2)C(=O)CN(C(=O)CN(Cc2ccc3c(c2)OCO3)C(=O)CN[C@H](C)c2ccccc2)[C@H](C)c2ccccc2)c2ccc3c(c2)OCCO3)C(N)=O)c2ccc3c(c2)OCCO3)C(=O)CN(C(=O)CN(Cc2ccc3c(c2)OCO3)C(=O)CN[C@H](C)c2ccccc2)[C@H](C)c2ccccc2)cc1` (I: H-[Nrpe][Gly(N-piperonyl)][Nrpe][N(4-MeOBn)Gly][X5]K[dK]MK-NH2 / II: H-[Nrpe][Gly(N-piperonyl)][Nrpe][N(4-MeOBn)Gly][X5]K[dK]M; amide I:9-II:C), the outcome in the data set with HCC4017 [1] was Active. Further, the outcome in the data set on HCC4017 [4] was inactive. The Activity result in data set [5] and in data set [6] was “Non-Toxic” each time.
`COc1ccc(CN(CC(=O)NC(CCC(=O)O)C(=O)NC(CCCCN)C(=O)NC(CCCCN)C(=O)NC(CCSC)C(=O)NCCCCC(NC(=O)C(CCSC)NC(=O)C(CCCCN)NC(=O)C(CCCCN)NC(=O)C(CCC(=O)O)NC(=O)CN(Cc2ccc(OC)cc2)C(=O)CN(C(=O)CN(Cc2ccc3c(c2)OCO3)C(=O)CNC(C)c2ccccc2)C(C)c2ccccc2)C(N)=O)C(=O)CN(C(=O)CN(Cc2ccc3c(c2)OCO3)C(=O)CNC(C)c2ccccc2)C(C)c2ccccc2)cc1` (configuration not stated) (I: H-[X3][Gly(N-piperonyl)][X3][N(4-MeOBn)Gly]EKKMK-NH2 / II: H-[X3][Gly(N-piperonyl)][X3][N(4-MeOBn)Gly]EKKM; amide I:9-II:C; configuration not given here): the outcome in the data set with HCC4017 [1] and with HCC4017 [7] was inactive.
As to `COc1ccc(CN(CC(=O)N(CCCCN)CC(=O)NC(CCCCN)C(=O)NC(CCCCN)C(=O)NCCCCC(NC(=O)C(CCCCN)NC(=O)C(CCCCN)NC(=O)CN(CCCCN)C(=O)CN(Cc2ccc(OC)cc2)C(=O)CN(C(=O)CN(Cc2ccc3c(c2)OCO3)C(=O)CNC(C)c2ccccc2)C(C)c2ccccc2)C(N)=O)C(=O)CN(C(=O)CN(Cc2ccc3c(c2)OCO3)C(=O)CNC(C)c2ccccc2)C(C)c2ccccc2)cc1` (configuration not stated) (I: H-[X3][Gly(N-piperonyl)][X3][N(4-MeOBn)Gly][Nlys]KKK-NH2 / II: H-[X3][Gly(N-piperonyl)][X3][N(4-MeOBn)Gly][Nlys]KK; amide I:8-II:C; configuration not given here), the result in the data set with HCC4017 [1] and with HCC4017 [3] was Active.
`COc1ccc(CN(CC(=O)NC(C(=O)NC(CCCCN)C(=O)NC(CCCCN)C(=O)NC(CCSC)C(=O)NCCCCC(NC(=O)C(CCSC)NC(=O)C(CCCCN)NC(=O)C(CCCCN)NC(=O)C(NC(=O)CN(Cc2ccc(OC)cc2)C(=O)CN(C(=O)CN(Cc2ccc3c(c2)OCO3)C(=O)CNC(C)c2ccccc2)C(C)c2ccccc2)C(C)O)C(N)=O)C(C)O)C(=O)CN(C(=O)CN(Cc2ccc3c(c2)OCO3)C(=O)CNC(C)c2ccccc2)C(C)c2ccccc2)cc1` (configuration not stated) (I: H-[X3][Gly(N-piperonyl)][X3][N(4-MeOBn)Gly]TKKMK-NH2 / II: H-[X3][Gly(N-piperonyl)][X3][N(4-MeOBn)Gly]TKKM; amide I:9-II:C; configuration not given here): the outcome in the data set with HCC4017 [1] was Active. Also, the IC50 in the data set on HCC4017 [2] is 14 µM.
Take `COc1ccc(CN(CC(=O)NC(Cc2ccccc2)C(=O)NC(CCCCN)C(=O)NC(CCCCN)C(=O)NC(CCSC)C(=O)NCCCCC(NC(=O)C(CCSC)NC(=O)C(CCCCN)NC(=O)C(CCCCN)NC(=O)C(Cc2ccccc2)NC(=O)CN(Cc2ccc(OC)cc2)C(=O)CN(C(=O)CN(Cc2ccc3c(c2)OCO3)C(=O)CNC(C)c2ccccc2)C(C)c2ccccc2)C(N)=O)C(=O)CN(C(=O)CN(Cc2ccc3c(c2)OCO3)C(=O)CNC(C)c2ccccc2)C(C)c2ccccc2)cc1` (configuration not stated) (I: H-[X3][Gly(N-piperonyl)][X3][N(4-MeOBn)Gly]FKKMK-NH2 / II: H-[X3][Gly(N-piperonyl)][X3][N(4-MeOBn)Gly]FKKM; amide I:9-II:C; configuration not given here): the result in the data set on HCC4017 [1] was Active. Also, in the data set with HCC4017 [2], the IC50 was 7 to 10 µM. For the same molecule, in the data set with HCC4017 [4], the result was inactive. For the same molecule, the Activity entry in data set [5] and in data set [6] was “Non-Toxic” throughout.
As for `COc1ccc(CN(CC(=O)N(CCCCN)CC(=O)N[C@@H](CCCCN)C(=O)N[C@H](CCCCN)C(=O)N[C@@H](CCSC)C(=O)NCCCC[C@H](NC(=O)[C@H](CCSC)NC(=O)[C@@H](CCCCN)NC(=O)[C@H](CCCCN)NC(=O)CN(CCCCN)C(=O)CN(Cc2ccc(OC)cc2)C(=O)CN(C(=O)CN(Cc2ccc3c(c2)OCO3)C(=O)CN[C@H](C)c2ccccc2)[C@H](C)c2ccccc2)C(N)=O)C(=O)CN(C(=O)CN(Cc2ccc3c(c2)OCO3)C(=O)CN[C@H](C)c2ccccc2)[C@H](C)c2ccccc2)cc1` (I: H-[Nrpe][Gly(N-piperonyl)][Nrpe][N(4-MeOBn)Gly][Nlys]K[dK]MK-NH2 / II: H-[Nrpe][Gly(N-piperonyl)][Nrpe][N(4-MeOBn)Gly][Nlys]K[dK]M; amide I:9-II:C), the outcome in the data set on HCC4017 [1] and in the data set with HCC4017 [3] was Active. The result in the data set with HCC4017 [4] was inactive. Besides, the Activity result in data set [5] and in data set [6] was “Non-Toxic” in each case.
